In one data set the test system is FOXP3:NFAT. As to conditions: cited from earlier work.
For data set [1] the following is noted: required plasmid transfection for cellular introduction; cited from earlier work.
For data set [2], the system named is Treg cell-mediated suppression of Tcon cell proliferation. Kind of data set: Ex vivo suppression assay. Format: cell-based, mice. As to conditions: Treg cells pretreated with peptide, 72 h coculture with Tcon cells.
The target in the next data set is T1, ΔN FOXP3 (T182-P431) (Homo sapiens, UniProt Q9BZS1).
T1 sequence (Q9BZS1 182-431): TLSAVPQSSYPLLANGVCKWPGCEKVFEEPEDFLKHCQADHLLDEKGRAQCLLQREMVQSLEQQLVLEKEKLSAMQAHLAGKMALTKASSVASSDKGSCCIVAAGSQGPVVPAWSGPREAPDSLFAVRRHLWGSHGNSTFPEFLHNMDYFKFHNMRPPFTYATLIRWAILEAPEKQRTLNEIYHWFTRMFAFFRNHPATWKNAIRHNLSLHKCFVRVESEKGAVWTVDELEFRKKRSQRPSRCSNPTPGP
Kind of data set: Fluorescence polarization analysis. Type of data set: binding. Particulars: FPA, 50 nM FITC-labeled peptide, 1× PBS pH 8, 1-15 min room temperature. The gist of the method: (§1)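 Solution-phase fluorescence polarization using recombinant truncated FOXP3 as the binding partner. Equilibrium binding constants were determined for stapled peptides and for their native unstapled peptide controls.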
Background: Polarisation of emitted light reports the rotation of a fluorescent probe.

For a further data set, the target named is T2, LZCC FOXP3 (T182-M337) (Homo sapiens, UniProt Q9BZS1).
T2 sequence (Q9BZS1 182-336 limits assumed): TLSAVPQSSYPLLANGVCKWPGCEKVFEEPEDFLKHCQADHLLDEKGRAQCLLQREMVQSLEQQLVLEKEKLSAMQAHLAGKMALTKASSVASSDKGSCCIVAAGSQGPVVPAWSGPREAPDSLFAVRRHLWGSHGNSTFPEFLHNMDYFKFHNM
The data set can be described thus: Fluorescence polarization analysis. Type of data set: binding. As to conditions: FPA, 50 nM FITC-labeled peptide, 1× PBS pH 8, 1-15 min room temperature. The gist of the method:
as §1

For “FOXP3 393–403: nonstructured peptide spanning a loop domain and the Wing1 region of the FKH domain of FOXP3 (KCFVRVESEKG; UniProt Q9BZS1 393-403, looked up, fragment)”, the “Inhibition of FOXP3:NFAT” value in the data set on FOXP3:NFAT is reported as “partially inhibit FOXP3:NFAT”. Besides, the Cell permeability result in data set [1] is “not cell permeable”.
Consider “FOXP3(229-259): native, unstapled peptide control of hFOXP3 residues 229-259 (RAQCLLQREMVQSLEQQLVLEKEKLSAMQAH; UniProt Q9BZS1 229-259, looked up, fragment)”, for which the “Inhibition of Treg cell-mediated suppression of target proliferation” value in data set [2] is “no ability to prevent Treg cell–mediated suppression of Tcon cell proliferation”. The “KD, ΔN FOXP3” value in the data set with ΔN FOXP3 (T182-P431) is “no binding”. Moreover, in the data set with LZCC FOXP3 (T182-M337), the “KD, LZCC FOXP3” value is recorded as “no binding”.

Source of the values: article PMC9586281 (Proceedings of the National Academy of Sciences of the …, 2022).
